From ChEMBL document CHEMBL4219124, “Alleviating CYP and hERG liabilities by structure optimization of dihydrofuran-fused tricyclic benzo[d]imidazole series - Potent, selective and orally efficacious microsomal prostaglandin E synthase-1 (mPGES-1) inhibitors: Part-2” (Bioorg Med Chem Lett, 2018)

Key:
[1] = molecular target: CYP2C9 (Homo sapiens, UniProt P11712); assay: Inhibition of CYP2C9 in human liver microsomes at 10 uM after 20 mins in presence of NADPH by LC-MS/MS analysis; type: ADME
In short: (§1)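 Percent inhibition of each CYP isoform by test compound at 10 µM, compared with a no-inhibitor control. Run in triplicate.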

[2] = Metabolic stability in guinea pig liver microsomes assessed as parent compound remaining at 1 uM after 60 mins in presence of NADPH by LC-MS/MS analysis; type: ADME, Cavia porcellus, microsome; conditions: read-out: Stability
In short: (§2)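 Compound incubated 60 min at 37 °C with human, rat or guinea pig liver microsomes; percent parent remaining, triplicates.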

[3] = Protein binding in human plasma at 10 uM after 5 hrs by equilibrium dialysis based LC-MS/MS analysis; type: ADME, cell-free; conditions: read-out: PPB (converted)
In short: (§3)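 Equilibrium dialysis at 10 μM compound; result expressed as percent bound.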

[4] = molecular target: T1, CYP1A2 (Homo sapiens, UniProt P05177); assay: Inhibition of CYP1A2 in human liver microsomes at 10 uM after 20 mins in presence of NADPH by LC-MS/MS analysis; type: ADME; in short: as §1
T1 sequence (P05177 whole entry): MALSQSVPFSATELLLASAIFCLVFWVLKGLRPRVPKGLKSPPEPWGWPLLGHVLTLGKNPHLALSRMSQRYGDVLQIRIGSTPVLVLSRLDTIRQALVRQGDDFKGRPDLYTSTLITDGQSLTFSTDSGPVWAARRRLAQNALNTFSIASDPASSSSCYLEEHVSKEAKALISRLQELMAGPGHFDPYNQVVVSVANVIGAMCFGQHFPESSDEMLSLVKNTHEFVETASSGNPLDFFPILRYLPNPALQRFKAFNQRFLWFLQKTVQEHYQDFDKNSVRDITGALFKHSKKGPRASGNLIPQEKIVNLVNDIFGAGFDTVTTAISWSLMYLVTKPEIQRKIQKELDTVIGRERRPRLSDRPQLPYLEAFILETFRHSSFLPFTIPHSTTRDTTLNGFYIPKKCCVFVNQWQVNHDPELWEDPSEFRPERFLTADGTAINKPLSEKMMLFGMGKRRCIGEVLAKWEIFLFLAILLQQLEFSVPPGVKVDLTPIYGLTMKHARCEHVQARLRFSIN

[5] = Inhibition of recombinant human COX2 assessed as decrease in PGE2 production at 10 uM using arachidonic acid as substrate preincubated for 15 mins prior to substrate addition for 5 mins relative to control; conditions: recombinant COX2, probe arachidonic acid
[6] = Protein binding in guinea pig plasma at 10 uM after 5 hrs by equilibrium dialysis based LC-MS/MS analysis; type: ADME, cell-free, Cavia porcellus; conditions: read-out: PPB (converted); in short: as §3
[7] = molecular target: T2, Prostaglandin E synthase (Homo sapiens, UniProt O14684); assay: Inhibition of mPGES1 in human whole blood assessed as reduction in LPS-induced PGE2 production measured after 20 to 24 hrs
T2 sequence (O14684 whole entry): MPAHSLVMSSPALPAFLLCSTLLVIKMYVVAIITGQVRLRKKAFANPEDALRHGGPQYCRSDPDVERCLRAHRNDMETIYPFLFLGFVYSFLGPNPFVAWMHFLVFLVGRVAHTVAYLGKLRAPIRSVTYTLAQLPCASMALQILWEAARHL

[8] = molecular target: CYP3A4 (Homo sapiens, UniProt P08684); assay: Inhibition of CYP3A4 in human liver microsomes at 10 uM after 20 mins in presence of NADPH by LC-MS/MS analysis; type: ADME; in short: as §1
[9] = Metabolic stability in rat liver microsomes assessed as parent compound remaining at 1 uM after 60 mins in presence of NADPH by LC-MS/MS analysis; type: ADME, microsome; conditions: read-out: Stability; in short: as §2
[10] = molecular target: T2, Prostaglandin E synthase; assay: Inhibition of recombinant human mPGES1 expressed in CHO cells assessed as reduction in PGE2 production using PGH2 as substrate incubated for 10 mins followed by substrate addition measured for 1 min; type: cell-based
[11] = molecular target: Prostaglandin E synthase 2 (Homo sapiens) (UniProt Q9H7Z7); assay: Inhibition of mPGES2 in A23187-stimulated human THP1 cells assessed as decrease in PGE2 production at 10 uM using arachidonic acid as substrate relative to control
In short: (§4)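 Selectivity panel against other prostanoid-pathway enzymes. % inhibition values are means of at least two experiments, each in duplicate.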

[12] = system: CHO; assay: Inhibition of rat mPGES1 expressed in CHO cells assessed as reduction in PGE2 production at 10 uM using PGH2 as substrate incubated for 10 mins followed by substrate addition measured for 1 min relative to control; type: cell-based
In short: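 Rodent enzyme protocol run as for the human and guinea pig mPGES-1 enzyme assays; single-concentration percent inhibition.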

[13] = Inhibition of human U937 cells-derived COX1 assessed as decrease in PGE2 production at 10 uM using arachidonic acid as substrate preincubated for 15 mins prior to substrate addition for 5 mins relative to control; conditions: COX1 derived from U937 cells, probe arachidonic acid; in short: as §4
[14] = molecular target: T3, Prostaglandin E synthase 3 (Homo sapiens) (UniProt Q15185); assay: Inhibition of cPGES in human U937 cells assessed as decrease in PGE2 production at 10 uM using arachidonic acid as substrate relative to control; type: cell-based; in short: as §4
T3 sequence (whole entry): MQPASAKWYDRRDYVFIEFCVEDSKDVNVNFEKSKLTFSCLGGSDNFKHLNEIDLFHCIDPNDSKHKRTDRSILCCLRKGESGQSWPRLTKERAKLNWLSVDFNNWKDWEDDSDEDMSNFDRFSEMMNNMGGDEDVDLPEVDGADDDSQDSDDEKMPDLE

[15] = Inhibition of guinea pig mPGES1 expressed in CHO cells assessed as reduction in PGE2 production using PGH2 as substrate incubated for 10 mins followed by substrate addition measured for 1 min; set-up: species or system Cavia porcellus
In short: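 Guinea pig mPGES-1 enzyme assay, run the same way as the human enzyme assay. IC50 for inhibition of PGE2 formation, read from curves built on at least two experiments, each in duplicate.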

[16] = Metabolic stability in human liver microsomes assessed as parent compound remaining at 1 uM after 60 mins in presence of NADPH by LC-MS/MS analysis; type: ADME, microsome; conditions: read-out: Stability; in short: as §2
[17] = molecular target: T4, Thromboxane-A synthase (Homo sapiens) (UniProt P24557); assay: Inhibition of TXAS (unknown origin) at 10 uM relative to control; in short: as §4
T4 sequence (whole entry): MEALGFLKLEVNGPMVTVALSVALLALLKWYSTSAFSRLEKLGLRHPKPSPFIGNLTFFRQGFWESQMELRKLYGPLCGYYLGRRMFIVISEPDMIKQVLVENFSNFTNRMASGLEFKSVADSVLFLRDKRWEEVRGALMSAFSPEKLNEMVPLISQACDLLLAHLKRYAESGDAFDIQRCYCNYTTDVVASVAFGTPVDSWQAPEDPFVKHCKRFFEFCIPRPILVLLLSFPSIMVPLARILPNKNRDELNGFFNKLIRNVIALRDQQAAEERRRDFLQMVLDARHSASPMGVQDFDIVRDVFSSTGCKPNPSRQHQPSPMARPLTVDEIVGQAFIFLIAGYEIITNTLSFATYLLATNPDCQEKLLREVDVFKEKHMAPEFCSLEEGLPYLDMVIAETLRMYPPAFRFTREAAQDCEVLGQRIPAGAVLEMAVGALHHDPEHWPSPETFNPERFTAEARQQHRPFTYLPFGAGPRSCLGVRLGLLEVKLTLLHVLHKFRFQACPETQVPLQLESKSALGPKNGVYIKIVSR

Chain of CYP2C9 (P11712 whole entry, canonical isoform): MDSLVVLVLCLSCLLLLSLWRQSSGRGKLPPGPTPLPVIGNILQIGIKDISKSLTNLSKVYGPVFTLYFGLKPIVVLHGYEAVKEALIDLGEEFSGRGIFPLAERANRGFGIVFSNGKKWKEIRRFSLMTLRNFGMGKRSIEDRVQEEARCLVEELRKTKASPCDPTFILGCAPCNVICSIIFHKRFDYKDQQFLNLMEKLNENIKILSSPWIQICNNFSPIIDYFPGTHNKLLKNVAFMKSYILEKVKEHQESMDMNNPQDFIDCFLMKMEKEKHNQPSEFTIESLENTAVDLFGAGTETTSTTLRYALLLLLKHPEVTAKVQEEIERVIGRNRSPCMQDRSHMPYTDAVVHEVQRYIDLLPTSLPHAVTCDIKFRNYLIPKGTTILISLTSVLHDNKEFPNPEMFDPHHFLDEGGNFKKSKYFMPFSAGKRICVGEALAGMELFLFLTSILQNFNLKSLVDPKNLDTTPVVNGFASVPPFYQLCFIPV
Chain of Prostaglandin E synthase 2 (Homo sapiens) (Q9H7Z7 whole entry): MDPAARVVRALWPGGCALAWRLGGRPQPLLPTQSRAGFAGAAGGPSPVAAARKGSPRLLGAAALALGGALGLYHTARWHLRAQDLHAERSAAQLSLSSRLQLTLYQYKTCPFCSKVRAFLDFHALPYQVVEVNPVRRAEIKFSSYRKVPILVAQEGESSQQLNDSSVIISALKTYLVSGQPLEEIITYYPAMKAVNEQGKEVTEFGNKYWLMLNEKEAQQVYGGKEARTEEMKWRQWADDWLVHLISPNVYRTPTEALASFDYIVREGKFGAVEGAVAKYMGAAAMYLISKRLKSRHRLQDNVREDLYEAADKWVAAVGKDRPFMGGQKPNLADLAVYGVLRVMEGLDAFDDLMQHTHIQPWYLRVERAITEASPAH
Chain of CYP3A4 (P08684 whole entry): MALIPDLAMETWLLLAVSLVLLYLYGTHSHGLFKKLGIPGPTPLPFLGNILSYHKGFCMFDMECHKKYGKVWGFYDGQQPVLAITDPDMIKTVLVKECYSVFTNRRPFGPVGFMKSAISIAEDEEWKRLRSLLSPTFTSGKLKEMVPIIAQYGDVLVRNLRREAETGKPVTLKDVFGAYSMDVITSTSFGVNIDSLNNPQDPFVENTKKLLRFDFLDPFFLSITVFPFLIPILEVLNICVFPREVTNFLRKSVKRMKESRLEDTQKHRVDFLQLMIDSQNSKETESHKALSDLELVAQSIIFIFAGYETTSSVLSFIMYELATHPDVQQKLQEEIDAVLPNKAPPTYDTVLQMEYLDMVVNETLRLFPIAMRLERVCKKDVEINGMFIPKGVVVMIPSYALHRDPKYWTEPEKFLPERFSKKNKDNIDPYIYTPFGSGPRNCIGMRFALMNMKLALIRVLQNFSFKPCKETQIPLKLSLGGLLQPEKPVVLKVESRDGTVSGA

Row | inhibition at 20 min, 10 µM [1] | remaining at 1 h, 1 µM [2] | fraction unbound at 5 h, 10 µM [3] | inhibition at 20 min, 10 µM [4] | inhibition at 5 min, 10 µM [5] | fraction unbound at 5 h, 10 µM [6] | IC50 [7] | inhibition at 20 min, 10 µM [8] | remaining at 1 h, 1 µM [9] | IC50 [10] | inhibition [11] | inhibition at 5 min, 10 µM [13] | inhibition [14] | IC50 [15] | remaining at 1 h, 1 µM [16] | inhibition [17] | SMILES | inhibition [12]
1 | 19% | 51% | 0.0029 | 5% | 6.5% | 0.0028 | 0.405 µM | 8% | 89% | 0.0057 µM | 7.9% | 19.7% | 24% | 0.0043 µM | 98% | 22.1% | Cn1c(Nc2c(F)cccc2Cl)nc2cc(C(=O)Nc3cccc(C(F)(F)F)c3)c3c(c21)CC(C)(C)O3 | 3.4%
2 | 56% | 71% | 0.0004 | 4% | 35.9% | 0.0016 | 0.261 µM | 40% | 88% | 0.0084 µM | 7.8% | 7.8% | 0% | 0.012 µM | 91% | 1.3% | CC1(C)Cc2c(c(C(=O)Nc3ccc(C(F)(F)F)cn3)cc3nc(Nc4c(Cl)cccc4Cl)[nH]c23)O1 | 7.1%
3 | 48% | 100% | 0.0054 | -6% | 23.1% | 0.0136 | 0.208 µM | 46% | 91% | 0.005 µM | 11.6% | 8.27% | 0% | 0.024 µM | 100% | 25.5% | CC1(C)Cc2c(c(C(=O)Nc3ccc(F)c(C(F)(F)F)c3)cc3nc(Nc4c(F)cccc4Cl)[nH]c23)O1 | 10.5%
4 | 28% | 60% | 0.0008 | 28% | 43.2% | 0.0158 | 0.162 µM | 16% | 87% | 0.01 µM | 3.8% | 38.2% | 11% | 0.046 µM | 83% | 17.2% | Cc1cccc(Cl)c1Nc1nc2cc(C(=O)Nc3cc(C(F)F)ccc3F)c3c(c2[nH]1)CC(C)(C)O3 | 0.7%
5 | 15% | 46% | 0.0003 | 24% | 31% | 0.0004 | 0.222 µM | -4% | 97% | 0.0033 µM | 23.5% | 14.6% | 21.1% | 0.019 µM | 100% | 0.87% | Cc1cccc(Cl)c1Nc1nc2cc(C(=O)Nc3cc(C(F)(F)F)ccc3F)c3c(c2[nH]1)CC(C)(C)O3 | 0%
6 | 35% | 79% | 0.0004 | 22% | 28.7% | 0.0035 | 0.256 µM | 2% | 96% | 0.003 µM | 13.5% | 14.7% | 4.2% | 0.014 µM | 89% | 4.6% | CC1(C)Cc2c(c(C(=O)Nc3cc(C(F)(F)F)ccc3F)cc3nc(Nc4c(F)cccc4Cl)[nH]c23)O1 | 11.7%
